From PubChem
TAAR1 antag: human TAAR1 antagonists, primary screen, Fluo-8 calcium fluorescence, CHO RD-HGA16 cells | antagonist | inhibition, % at 3 µM | hit rate 1.5% among 360,000 | Trace amine-associated receptor 1 (Homo sapiens), Q96RJ0 | AID 624466, 2012;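 active = inhibition above a per-plate cutoff, the mean inhibition of test compounds on that plate plus 3 SD, cut at about 49% in these data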;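 note: 0% = DMSO plus EC80 beta-PEA response and 100% = DMSO alone without agonist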
Target sequence (Q96RJ0 whole entry, looked up): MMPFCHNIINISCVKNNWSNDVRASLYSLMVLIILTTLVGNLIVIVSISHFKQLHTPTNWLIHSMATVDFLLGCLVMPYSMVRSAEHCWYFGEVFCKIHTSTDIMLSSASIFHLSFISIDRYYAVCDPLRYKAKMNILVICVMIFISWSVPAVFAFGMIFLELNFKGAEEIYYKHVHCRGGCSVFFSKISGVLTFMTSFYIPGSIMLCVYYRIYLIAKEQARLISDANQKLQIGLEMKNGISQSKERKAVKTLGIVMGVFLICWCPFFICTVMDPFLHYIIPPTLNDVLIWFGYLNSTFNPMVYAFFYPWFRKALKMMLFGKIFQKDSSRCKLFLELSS
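Test system – hTAAR1-expressing CHO RD-HGA16 cells, Gα16-coupled · Reagent – β-PEA at EC80 concentration, post-compound challenge · Compound dosing – 3 µM, single point · Timing – 140 s kinetic read after compound, 140 s after agonist · Detection – Fluo-8 intracellular calcium dye fluorescence, real-time kinetic reads · Control set – DMSO and EC80 PEA controls · Repeats – n of 1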
CHO parental Ca: ATP-evoked calcium signal inhibitors, parental CHO, primary screen, counter-screen for OX1R antagonist project, cell-based, fluorescence, Fluo-8 calcium dye; parental CHO-K1, ATP-induced calcium, Fluo-8 fluorescence; inhibition, % at 5.6 µM; hit rate 0.63% among 330,000; AID 463079, 2010;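 active = inhibition above that plate's mean sample inhibition plus 3 SD, cut at about 26% in these data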;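 note: 0% = ATP-challenged DMSO wells and 100% = DMSO wells without ATP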
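Test system: parental CHO cells; detection: calcium-sensitive Fluo-8 fluorescence; evaluation: percent inhibition of calcium signal; also added: ATP as calcium-mobilizing challenge; repeats: one well per compound; control set: ATP-challenged DMSO wells low, unchallenged DMSO wells high; compound: single nominal dose of 5.6 µM per compound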
GPR7 antagonist: GPR7 receptor antagonists, primary screen, cell-based, fluorescence, single concentration; hit rate 1.1% among 290,000; AID 1861, 2009; GPR7-expressing cells, fluorescence antagonist assay; inhibition, % at 4.4 µM; Neuropeptides B/W receptor type 1 (Homo sapiens), P48145; in the data active = inhibition above about 16%, passing the limit was not always enough;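 note: cells stimulated with the agonist NPW; 0% = agonist with vehicle and 100% = vehicle without agonist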
OX1R antag-1: OX1R (HCRTR1) antagonists, primary screen, fluorescence, CHO/OX1R cells, Fluo-8 calcium, orexin A. Orexin/Hypocretin receptor type 1 (Homo sapiens), O43613. Fluo-8 calcium fluorescence. inhibition, % at 5 µM. hit rate 0.43% among 330,000;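 active = inhibition above its plate's threshold, mean inhibition of all tested compounds on the plate plus 3 SD, cut at about 37% in these data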;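 note: 0% = orexin A challenge wells and 100% = SB-334867-A antagonist wells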
OX1R antag-2: antagonists of human orexin 1 receptor (OX1R); hit rate 1.8% among 330,000; Orexin/Hypocretin receptor type 1 (Homo sapiens), O43613; inhibition, % at 6.6 µM; AID 485270, 2010; OX1R-expressing cells, FRET antagonist read-out; in the data active = inhibition mostly above about 38%, no sharp cut-off; inactive = mostly below about 40%;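 note: 0% = agonist challenge alone and 100% = reference antagonist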
TAAR1 ag: human TAAR1 agonists, primary screen, Fluo-8 calcium fluorescence, CHO RD-HGA16 cells; activation, % at 3 µM; Trace amine-associated receptor 1 (Homo sapiens), Q96RJ0; hit rate 0.99% among 360,000; vehicle wells 0%, saturating PEA agonist 100%;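 active = activation above the mean activation of all test compounds in the run plus 3 SD, cut at about 38% in these data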
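Assay system – CHO-derived RD-HGA16 cells with stable Gα16 and human TAAR1 · Compound dosing – one-point dosing at 3 µM (nominal) · Incubation – 17-24 h seeding, 75 min 37 °C dye, 30 min RT · Measured by – kinetic Fluo-8 calcium fluorescence · Control set – DMSO vehicle as 0%, PEA at EC100 as 100% · Repeats – single well for each compound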
TAAR1 nonsel count: nonselective antagonists in TAAR1 counter-screen cells, counter-screen for hTAAR1 antagonist project, cell-based, fluorescence, calcium; shares compounds with TAAR1 antag; counterscreen cell line, antagonist mode; inhibition, % at 3 µM; hit rate 77% among 2,400; AID 651780, 2012; in the data active = inhibition above about 22%;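 note: CHO-Ga16 host cells stimulated with ATP at an EC80 level; 0% = agonist EC80 plus vehicle and 100% = vehicle without agonist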
TAAR1 ant conf: human TAAR1 antagonists, retest of hits, confirmation, cell-based, fluorescence; shares compounds with TAAR1 antag; TAAR1-expressing cells, fluorescence antagonist read-out; inhibition, % at 3 µM; hit rate 40% among 2,400; in the data active = inhibition above about 49%;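 note: CHO-Ga16 host cells challenged with agonist PEA near its EC80; 0% = agonist at EC80 plus vehicle and 100% = vehicle with no agonist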
Ga16 ag counter: calcium activation in Ga16-expressing cells, counter-screen for TAAR1 antagonist project, cell-based, fluorescence; shares compounds with TAAR1 antag; agonist counterscreen; activation, % at 3 µM; hit rate 18% among 2,400; in the data active = activation above about 12%;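 note: 0% = vehicle wells and 100% = saturating stimulus response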
TAAR1 ag count: TAAR1 activation by candidate antagonists – cell-based, fluorescence, counter-screen for TAAR1 antagonist project | shares compounds with TAAR1 antag | hTAAR1 cell line, agonist mode | activation, % at 3 µM | hit rate 2% among 2,400 | AID 651955, 2012; in the data active = activation above about 37%;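 note: CHO cells stably expressing TAAR1 with calcium dye readout; 0% = DMSO vehicle and 100% = full agonist response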
Active calls of the source: *. Sampled rows, rich in hits. Any-hit rate of the full collection: about 4.5%.

Results for Cn1ccc2c(N3CCCCC3)cc3c(c21)C1CCC3O1 (stereo not drawn) ?
TAAR1 antag: -10; TAAR1 ag: 6

What do the screens show for `Cc1ccc2oc(=O)c3cc(C(=O)N4CCN(C(=O)c5ccco5)CC4)sc3c2c1`?
CHO parental Ca: -9; GPR7 antagonist: -12; OX1R antag-1: -10; OX1R antag-2: 4

Results for COc1ccc(NC(=O)Nc2cc(C)cc(C)c2)cn1 ?
TAAR1 antag: -6; CHO parental Ca: -12; GPR7 antagonist: -2; OX1R antag-1: -22; OX1R antag-2: 9; TAAR1 ag: 5

What do the screens show for `COc1cc(C=O)ccc1OCC(=O)Nc1cccc(S(=O)(=O)N(C)c2ccccc2)c1`?
TAAR1 antag: 63*; CHO parental Ca: 12; OX1R antag-1: -11; OX1R antag-2: 27; TAAR1 ag: 13; TAAR1 nonsel count: 35*; TAAR1 ant conf: 54*; Ga16 ag counter: 9; TAAR1 ag count: 8

How did O=C(C1CC1)N1CCN(c2nc3ccccc3s2)CC1 do in these assays?
TAAR1 antag: 2; CHO parental Ca: -13; GPR7 antagonist: 2; OX1R antag-1: -14; OX1R antag-2: 5; TAAR1 ag: 1

How did COC(=O)C1=C(C)N(Cc2cccc(C(F)(F)F)c2)C(=NCc2ccc(OC)cc2)NC1c1ccc(F)cc1 (stereo not drawn) do in these assays?
TAAR1 antag: 53*; TAAR1 ag: 31; TAAR1 nonsel count: 41*; TAAR1 ant conf: 33; Ga16 ag counter: 15*; TAAR1 ag count: 30

What do the screens show for `CCOc1ccc(OCCSc2nc3ccccc3c(=O)[nH]2)cc1`?
TAAR1 antag: 63*; CHO parental Ca: -4; GPR7 antagonist: -8; OX1R antag-1: -6; OX1R antag-2: 4; TAAR1 ag: 33; TAAR1 nonsel count: 9; TAAR1 ant conf: 26; Ga16 ag counter: 8; TAAR1 ag count: 16

Results for O=C(CN1CCN(c2ccccn2)CC1)Nc1ccc([N+](=O)[O-])cc1C(=O)Nc1ccccc1F ?
TAAR1 antag: 57*; CHO parental Ca: -18; GPR7 antagonist: 6; OX1R antag-1: -56; OX1R antag-2: 21; TAAR1 ag: 3; TAAR1 nonsel count: 17; TAAR1 ant conf: 40; Ga16 ag counter: 16*; TAAR1 ag count: 5

Results for COc1cccc(C(=O)N(Cc2ccc(N(C)C)cc2)C2CCS(=O)(=O)C2)c1 (stereo not drawn) ?
TAAR1 antag: 106*; CHO parental Ca: -8; GPR7 antagonist: -5; OX1R antag-1: -12; OX1R antag-2: 8; TAAR1 ag: -2; TAAR1 nonsel count: 4; TAAR1 ant conf: -4; Ga16 ag counter: 5; TAAR1 ag count: 4

How did COc1cc2c(cc1OC)C1=C(C#N)CN(C3CCCCC3)CN1CC2 do in these assays?
TAAR1 antag: 53*; CHO parental Ca: -19; GPR7 antagonist: -17; OX1R antag-1: -31; OX1R antag-2: 7; TAAR1 ag: 8; TAAR1 nonsel count: 23*; TAAR1 ant conf: 34; Ga16 ag counter: 10; TAAR1 ag count: 7
